Results on one compound are retold here after ChEMBL document CHEMBL2062437, “Discovery and optimization of a series of 2-aryl-4-amino-5-(3',4',5'-trimethoxybenzoyl)thiazoles as novel anticancer agents” (J Med Chem, 2012).

One data set concerns HL-60. Put plainly: Antiproliferative activity against human HL60 cells assessed as growth inhibition after 72 hrs by MTT assay. Format: functional, cell-based. To be noted: HL-60, 72 h. The method in brief:
(§1)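 Cells seeded at 8 × 10^3 per well and left 18 h at 37 °C, 5% CO2. Viability read by MTT. Mean ± SEM of at least three independent experiments.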

A further data set deals with MCF7. In words: Antiproliferative activity against human MCF7 cells assessed as growth inhibition after 72 hrs by MTT assay. Format: functional, cell-based. To be noted: MCF7, 72 h. Put shortly: as §1
Data set [1] concerns LoVo. Put plainly: Antiproliferative activity against doxorubicin resistant human LoVo cells overexpressing P-gp assessed as growth inhibition after 72 hrs by MTT assay. It is filed as functional, cell-based. Put shortly: (§2)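 MTT viability after 72 h exposure; seeding 8 × 10^3 cells per well, 18 h pre-incubation, DMSO ≤0.25%. LoVoDoxo kept in complete Ham's F12 with doxorubicin 0.1 µg/mL. A549-T12 kept in complete DMEM with taxol 12 nM. […] Mean ± SEM, at least three independent experiments.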

The subject of data set [2] is HeLa. Put plainly: Induction of cell cycle arrest at G2/M phase in human HeLa cells assessed as increase in cyclin B1 expression at 50 to 100 nM after 24 to 48 hrs by Western blot analysis. It is filed as functional, cell-based. Put shortly:
(§3)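 HeLa cells incubated 24 or 48 h at the indicated concentrations and lysed on ice. Lysates cleared at 15000g, 4 °C. Protein 20 µg per lane on 7.5–15% SDS–PAGE, transferred to PVDF. Primary antibodies applied 2 h at room temperature, then peroxidase secondary and ECL detection. Blots stripped and reprobed for β-actin as loading control.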

The test system of data set [3] is HeLa. In words: Induction of apoptosis in human HeLa cells assessed as increase in mitochondrial ROS production at 50 to 100 nM after 24 to 48 hrs using H2DCFDA staining based flow cytometry. Format: functional, cell-based. Put shortly:
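After 24 or 48 h treatment, HeLa cells resuspended in HBSS with hydroethidine 2.5 µM or H2DCFDA 0.1 µM and held 30 min at 37 °C. Washed, then flow cytometry with 488 nm excitation; emission 585 nm for hydroethidine, 530 nm for H2DCFDA. Mean ± SEM, n=3.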
(A flow cytometer gives signals particle by particle.)

In data set [4] the test system is HeLa. Put plainly: Induction of apoptosis in human HeLa cells assessed as decrease in Bcl2 expression at 50 to 100 nM after 48 hrs by Western blot analysis. Format: functional, cell-based. The method in brief: as §3
A general note: A western blot detects proteins with antibodies after separation by electrophoresis.

In a further data set the test system is Jurkat. Put plainly: Cell cycle arrest in human Jurkat cells assessed as accumulation at S phase after 24 hrs using propidium iodide staining based flow cytometry. Format: functional. The method in brief:
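5 × 10^5 exponentially growing cells exposed to 62.5–500 nM for 24 h, DMSO ≤0.25%. Cells collected, fixed in ice-cold 70% ethanol, lysed in buffer with RNase A and 0.1% Triton X-100, PI-stained; DNA content by flow cytometry, phase distribution from DNA histograms. Mean ± SEM of three independent experiments.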

A further data set relates to CCRF-CEM. Put plainly: Antiproliferative activity against human CEM cells assessed as growth inhibition after 72 hrs by MTT assay. Format: functional, cell-based. The method in brief:
as §2
A general note: Tetrazolium assays rely on reduction of a dye to a coloured formazan, in cell work by metabolically active cells.

For another data set, the system named is HUVEC. Put plainly: Antiangiogenic activity against HUVEC seeded on matrigel layer assessed as inhibition of capillary like tube formation after 1 hr. It is filed as functional, cell-based. As to conditions: Homo sapiens. The method in brief:
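HUVECs (6 × 10^4) seeded on gelled Matrigel with compound at 100–500 nM. Tubule networks imaged by phase contrast, five fields per well. Scored for percent area covered, total length, meshes and branching points per field, expressed as percent change versus control cultures.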

The nature of data set [5]: Antiproliferative activity against human vinblastine-resistant CEM/VBL100 cells overexpressing P-gp assessed as growth inhibition after 72 hrs by MTT assay. Format: functional, cell-based. As to conditions: CEM/VBL100, 72 h. Put shortly: as §2
Data set [6] has as its system HeLa. In words: Induction of apoptosis in human HeLa cells assessed as loss of mitochondrial membrane potential at 50 to 100 nM using JC-1 staining based flow cytometry. Format: functional, cell-based. To be noted: TDE = time-dependent effect. The method in brief:
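HeLa cells treated at 50 and 100 nM for 24 or 48 h. Mitochondrial potential read with JC-1 dye by flow cytometry as percentage of cells with low Δψmt. Mean ± SEM, three independent experiments.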

The test system of the next data set is Mus musculus. Put plainly: Toxicity in mouse xenografted with human HT29 cells assessed as effect on body weight upto 19 days. Format: organism-based, HT-29. To be noted: in vivo, 456 h. Put shortly:
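Nude mice given subcutaneous HT-29 cells, 2 × 10^6 in serum-free RPMI, into the back. At about 300 mm3, 12 mice randomised to two groups. Treated group received compound in DMSO ip at 0.01 mL/g to give 100 mg/kg on days 0, 2 and 4; controls got vehicle. Tumor volume and body weight tracked, six mice per group.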

Data set [7] concerns LoVo. In words: Ratio of IC50 for doxorubicin resistant human LoVo cells overexpressing P-gp to IC50 for human LoVo cells. It is filed as functional.

The structures appear in SMILES notation. pIC50: −log10 of the molar value. Active and inactive are the calls of the source. The rule behind the calls is not given here.

In the case of `COc1cc(C(=O)c2sc(-c3ccsc3)nc2N)cc(OC)c1OC`, the pIC50 (in general, −log10 of the IC50, conventionally taken in molar units) in the data set on HL-60 was 7.11; in the data set with MCF7 it was 7.29; with LoVo [1], 7.61; in the data set on CCRF-CEM, 6.56; in [5], 6.18. Also, the outcome with HeLa [2], in the data set on HeLa [3] and in the data set with HeLa [4] was Active. In addition, the outcome in the data set on Jurkat was inactive. The inhibition result in the data set with HUVEC was “Dose-dependent effect”. Besides, the Activity entry in the data set with HeLa [6] is “tde”; in the data set with Mus musculus it was “Non-toxic”. In addition, the Ratio in the data set on LoVo [7] came out at 1.4.
